According to ChEMBL document CHEMBL1126775, “A pharmacological, crystallographic, and quantum chemical study of new inotropic agents” (J Med Chem, 1993):
Where “and” joins values, the source holds several entries; their conditions need not be identical. Equal values may be shown once.

Tests used:
[1] = Logarithm of the sum of contributions of each atom to the total lipophilicity of the molecule; type: physicochemical; conditions: octanol/water
Cavia porcellus [2] = organism: Cavia porcellus; test: Inotropic effect in electrically driven left atrium from reserpine-treated guinea pig at the concentration of 10 e-4 M; type: functional, Cardiac atrium
Procedure, shortened: (§1)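 Atria from reserpine-pretreated guinea pigs (2 mg/kg ip, 48 and 24 h), tyramine-unresponsive only. Left atrium loaded 0.5 g, paced at 1.5 Hz with 3-ms square pulses at 10–20% above threshold. Equilibrated 90 min. Agents added cumulatively, 5 min per concentration. Isometric developed tension expressed as % increase over control.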

Cavia porcellus [3] = organism: Cavia porcellus; test: Inotropic effect in electrically driven left atrium from reserpine-treated guinea pig at the concentration of 10 e-5 M; type: functional, Cardiac atrium; procedure, shortened: as §1
Cavia porcellus [4] = organism: Cavia porcellus; test: Inotropic effect in electrically driven left atrium from reserpine-treated guinea pig at the concentration of 2 x 10 e-3 M; type: functional, Cardiac atrium; procedure, shortened: as §1
Cavia porcellus [5] = organism: Cavia porcellus; test: Inotropic effect in electrically driven left atrium from reserpine-treated guinea pig at the concentration of 5 x 10 e-4 M; type: functional, Cardiac atrium; procedure, shortened: as §1
Cavia porcellus [6] = organism: Cavia porcellus; test: Inotropic effect in electrically driven left atrium from reserpine-treated guinea pig without 8-phenyl theophylline at the concentration of 10 e-4 M; type: functional, Cardiac atrium
Procedure, shortened: (§2)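 Paced left atrium from reserpine-pretreated, tyramine-unresponsive guinea pigs (0.5 g load, 1.5 Hz, 3-ms pulses). Cumulative additions of agent, 5 min each, with no 8-phenyltheophylline present. Developed tension as % increase over control. Mean ± SEM of six assays from six experiments; Student's t test against the 8-phenyltheophylline-treated preparations.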

Cavia porcellus [7] = organism: Cavia porcellus; test: Inotropic effect in electrically driven left atrium from reserpine-treated guinea pig without 8-phenyl theophylline at the concentration of 10 e-5 M; type: functional, Cardiac atrium; procedure, shortened: as §2
Cavia porcellus [8] = organism: Cavia porcellus; test: Inotropic effect in electrically driven left atrium from reserpine-treated guinea pig without 8-phenyl theophylline at the concentration of 5 x 10 e-4 M; type: functional, Cardiac atrium; procedure, shortened: as §2
Cavia porcellus [9] = organism: Cavia porcellus; test: Inotropic effect in electrically driven left atrium from reserpine-treated guinea pig without 8-phenyl theophylline at the concentration of 5 x 10 e-5 M; type: functional, Cardiac atrium; procedure, shortened: as §2
Cavia porcellus [10] = organism: Cavia porcellus; test: Inotropic response in electrically driven left atrium from reserpine-treated guinea pig without ADA at the concentration of 5 x 10 e-5 M; type: functional, Cardiac atrium
Procedure, shortened: (§3)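 Control arm: electrically driven left atrium (1.5 Hz, 3-ms pulses, 0.5 g load) from guinea pigs given reserpine 2 mg/kg ip at 48 and 24 h, tyramine-unresponsive; no adenosine deaminase. Cumulative additions after 90 min equilibration, 5 min per concentration. Isometric developed tension, % over control; six assays from six experiments.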

Cavia porcellus [11] = organism: Cavia porcellus; test: Inotropic response in electrically driven left atrium from reserpine-treated guinea pig with ADA (2 units/ml) at the concentration of 10 e-4 M; type: functional, Cardiac atrium
Procedure, shortened: (§4)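 Reserpinized guinea pigs (2 mg/kg ip, 48 and 24 h before death), tyramine-unresponsive atria. Electrically driven left atrium (1.5 Hz, 3-ms pulses, 0.5 g load) preincubated 20 min with adenosine deaminase after 90 min equilibration. Agents added cumulatively, 5 min per concentration. Developed tension recorded isometrically, % increase over control or % inhibition; six assays from six experiments, Student's t test.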

Cavia porcellus [12] = organism: Cavia porcellus; test: Inotropic effect in electrically driven left atrium from reserpine-treated guinea pig at the concentration of 10 e-3 M; type: functional, Cardiac atrium; procedure, shortened: as §1
Cavia porcellus [13] = organism: Cavia porcellus; test: Inotropic response in electrically driven left atrium from reserpine-treated guinea pig without VER at the concentration of 10 e-3 M; type: functional, Cardiac atrium
Procedure, shortened: (§5)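 Control arm without verapamil: left atrium from reserpinized guinea pigs (2 mg/kg ip, 48 and 24 h before), tyramine-unresponsive, paced at 1.5 Hz (3-ms pulses). Agents added cumulatively after 90 min equilibration, recorded 5 min each. Isometric developed tension as % increase over control; seven assays from seven experiments.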

Cavia porcellus [14] = organism: Cavia porcellus; test: Inotropic response in electrically driven left atrium from reserpine-treated guinea pig without VER at the concentration of 10 e-4 M; type: functional, Cardiac atrium; procedure, shortened: as §5
Cavia porcellus [15] = organism: Cavia porcellus; test: Inotropic response in electrically driven left atrium from reserpine-treated guinea pig without VER at the concentration of 10 e-5 M; type: functional, Cardiac atrium; procedure, shortened: as §5
Cavia porcellus [16] = organism: Cavia porcellus; test: Inotropic response in electrically driven left atrium from reserpine-treated guinea pig without VER at the concentration of 2 x 10 e-3 M; type: functional, Cardiac atrium; procedure, shortened: as §5
Cavia porcellus [17] = organism: Cavia porcellus; test: Inotropic response in electrically driven left atrium from reserpine-treated guinea pig without VER at the concentration of 5 x 10 e-4 M; type: functional, Cardiac atrium; procedure, shortened: as §5
Cavia porcellus [18] = organism: Cavia porcellus; test: Inotropic response in electrically driven left atrium from reserpine-treated guinea pig without VER at the concentration of 5 x 10 e-5 M; type: functional, Cardiac atrium; procedure, shortened: as §5
Cavia porcellus [19] = organism: Cavia porcellus; test: Inotropic response in electrically driven left atrium from reserpine-treated guinea pig with ADA (2 units/ml) at the concentration of 2 x 10 e-3 M; type: functional, Cardiac atrium; procedure, shortened: as §4
Cavia porcellus [20] = organism: Cavia porcellus; test: Inotropic response in electrically driven left atrium from reserpine-treated guinea pig with ADA (2 units/ml) at the concentration of 5 x 10 e-4 M; type: functional, Cardiac atrium; procedure, shortened: as §4
Cavia porcellus [21] = organism: Cavia porcellus; test: Inotropic response in electrically driven left atrium from reserpine-treated guinea pig with ADA (2 units/ml) at the concentration of 5 x 10 e-5 M; type: functional, Cardiac atrium; procedure, shortened: as §4
Cavia porcellus [22] = organism: Cavia porcellus; test: Inotropic response in electrically driven left atrium from reserpine-treated guinea pig with VER (10 e-7) at the concentration of 10 e-4 M; type: functional, Cardiac atrium
Procedure, shortened: (§6)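 Left atrium from reserpine-treated guinea pigs (2 mg/kg ip, 48 and 24 h prior; tyramine 2 μg/mL check), paced at 1.5 Hz with 3-ms pulses. Verapamil 0.1 μM added 10 min before cumulative agent additions (5 min each), after 90 min equilibration. Isometric developed tension as % increase over control; seven assays from seven experiments.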

Cavia porcellus [23] = organism: Cavia porcellus; test: Inotropic response in electrically driven left atrium from reserpine-treated guinea pig with VER (10 e-7) at the concentration of 2 x 10 e-3 M; type: functional, Cardiac atrium; procedure, shortened: as §6
Cavia porcellus [24] = organism: Cavia porcellus; test: Inotropic response in electrically driven left atrium from reserpine-treated guinea pig with VER (10 e-7) at the concentration of 5 x10 e-5 M; type: functional, Cardiac atrium; procedure, shortened: as §6
Cavia porcellus [25] = organism: Cavia porcellus; test: Inotropic response in electrically driven left atrium from reserpine-treated guinea pig without ADA at the concentration of 10 e-3 M; type: functional, Cardiac atrium; procedure, shortened: as §3
Cavia porcellus [26] = organism: Cavia porcellus; test: Inotropic response in electrically driven left atrium from reserpine-treated guinea pig without ADA at the concentration of 10 e-5 M; type: functional, Cardiac atrium; procedure, shortened: as §3
Cavia porcellus [27] = organism: Cavia porcellus; test: Effect on contractile force of spontaneously beating atria from reserpine treated guinea pigs at the concentration of 10 e-5 M; type: functional
Cavia porcellus [28] = organism: Cavia porcellus; test: Effect on contractile force of spontaneously beating atria from reserpine treated guinea pigs at the concentration of 2 x 10 e-3 M; type: functional
Cavia porcellus [29] = organism: Cavia porcellus; test: Effect on contractile force of spontaneously beating atria from reserpine treated guinea pigs at the concentration of 5x 10 e-4 M; type: functional
Cavia porcellus [30] = organism: Cavia porcellus; test: Effect on contractile force of spontaneously beating atria from reserpine treated guinea pigs at the concentration of 5x 10 e-5 M; type: functional
Cavia porcellus [31] = organism: Cavia porcellus; test: Effect on frequency rate of spontaneously beating atria from reserpine treated guinea pigs at the concentration of 10 e-3 M; type: functional
Cavia porcellus [32] = organism: Cavia porcellus; test: Effect on frequency rate of spontaneously beating atria from reserpine treated guinea pigs at the concentration of 10 e-4 M; type: functional
Cavia porcellus [33] = organism: Cavia porcellus; test: Effect on frequency rate of spontaneously beating atria from reserpine treated guinea pigs at the concentration of 10 e-5 M; type: functional
Cavia porcellus [34] = organism: Cavia porcellus; test: Effect on frequency rate of spontaneously beating atria from reserpine treated guinea pigs at the concentration of 2 x 10 e-3 M; type: functional
Cavia porcellus [35] = organism: Cavia porcellus; test: Inotropic effect in electrically driven left atrium from reserpine-treated guinea pig without 8-phenyl theophylline at the concentration of 10 e-3 M; type: functional, Cardiac atrium; procedure, shortened: as §2
Cavia porcellus [36] = organism: Cavia porcellus; test: Inotropic response in electrically driven left atrium from reserpine-treated guinea pig with VER (10 e-7) at the concentration of 10 e-5 M; type: functional, Cardiac atrium; procedure, shortened: as §6

logP [1]	Compound	Increase (Cavia porcellus [2]) [%]	Increase (Cavia porcellus [3]) [%]	Increase (Cavia porcellus [4]) [%]	Increase (Cavia porcellus [5]) [%]	Increase (Cavia porcellus [6]) [%]	Increase (Cavia porcellus [7]) [%]	Increase (Cavia porcellus [8]) [%]	Increase (Cavia porcellus [9]) [%]	Increase (Cavia porcellus [10]) [%]	Increase (Cavia porcellus [11]) [%]	Increase (Cavia porcellus [12]) [%]	Increase (Cavia porcellus [13]) [%]	Increase (Cavia porcellus [14]) [%]	Increase (Cavia porcellus [15]) [%]	Increase (Cavia porcellus [16]) [%]	Increase (Cavia porcellus [17]) [%]	Increase (Cavia porcellus [18]) [%]	Increase (Cavia porcellus [19]) [%]	Increase (Cavia porcellus [20]) [%]	other results
0.45	CC1CC(=O)c2ccc(O)nc2C1 (configuration not stated)	26.62	6.31	93.66	37.23	24.77	4.64	38.88	18.83	25	9.12	48.86	45.89	17.96	5.76	75.51	31.4	11.6	39.98	14.35	Increase (Cavia porcellus [21]): 5.52%; Increase (Cavia porcellus [22]): 2.43%; Increase (Cavia porcellus [23]): 43.8%; Increase (Cavia porcellus [24]): 2.45%; Increase (Cavia porcellus [25]): 46.19%; Increase (Cavia porcellus [26]): 15.78%; Increase (Cavia porcellus [27]): 4.28%; Increase (Cavia porcellus [28]): 80.98%; Increase (Cavia porcellus [29]): 39.48%; Increase (Cavia porcellus [30]): 18.88%; Increase (Cavia porcellus [31]): 19.68%; Increase (Cavia porcellus [32]): 3.29%; Increase (Cavia porcellus [33]): 2.63% and 3.21%; Increase (Cavia porcellus [34]): 26.44%; Increase (Cavia porcellus [35]): 56.72%; Increase (Cavia porcellus [36]): -0.32%
-0.1	CC(=O)c1cc(C#N)c(O)nc1C	38.06	12.64	67.13	48.67	28.87	12.62	48.18	17.81	13.32	10.08	58.73	77.46	37.34	18.83	94.47	62.96	28.29	80.21	20.37	Increase (Cavia porcellus [21]): 8.32%; Increase (Cavia porcellus [22]): 28.47%; Increase (Cavia porcellus [23]): 88.84%; Increase (Cavia porcellus [24]): 19.5%; Increase (Cavia porcellus [25]): 42.05%; Increase (Cavia porcellus [26]): 5.26%; Increase (Cavia porcellus [27]): 13.9%; Increase (Cavia porcellus [28]): 64.11%; Increase (Cavia porcellus [29]): 57.22%; Increase (Cavia porcellus [30]): 27.64%; Increase (Cavia porcellus [31]): 21.93%; Increase (Cavia porcellus [32]): 6.62%; Increase (Cavia porcellus [33]): 0.23% and 1.35%; Increase (Cavia porcellus [34]): 22.98%; Increase (Cavia porcellus [35]): 56.71%; Increase (Cavia porcellus [36]): 12.63%
